The IC50 is the point on the concentration scale where inhibition reaches its midpoint. One may read the Ki as a dissociation constant, usually derived from enzyme kinetics or from competition with a known ligand.

The results in this text go back to ChEMBL document CHEMBL1765064, “Discovery of potent and selective inhibitors of ataxia telangiectasia mutated and Rad3 related (ATR) protein kinase as potential anticancer agents” (J Med Chem, 2011).

Structures are written as SMILES.

The target in data set [1] is T1, Serine/threonine-protein kinase ATR (Homo sapiens, UniProt Q13535). The data set can be described thus: Inhibition of full length recombinant ATR after 24 hrs by radiometric phosphate incorporation assay. In a few lines: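 Radiometric [γ-33P]ATP incorporation into target peptide. Full-length ATR and ATM were made in-house; DNA-PK was purchased. Kinase, buffer and peptide were premixed, then compound was added in DMSO (7% final DMSO). Reactions started with ATP at 25 °C and were stopped with phosphoric acid (100 mM final) plus ATP (0.66 μM final). Peptide was captured on phosphocellulose, washed, and scintillation-counted.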

The target in data set [2] is Serine-protein kinase ATM (Homo sapiens, UniProt Q13315). The data set is described as follows: Inhibition of full length recombinant ATM after 24 hrs by radiometric phosphate incorporation assay.
Data set [3] has as its target DNA-dependent protein kinase catalytic subunit (Homo sapiens, UniProt P78527). The data set is described as follows: Inhibition of DNAPK after 2 hrs by radiometric phosphate incorporation assay.
Data set [4] concerns the target T1, Serine/threonine-protein kinase ATR. The data set can be described thus: Inhibition of ATR in human HT-29 cells assessed as hydroxyurea-induced phosphorylation of H2AX by immunofluorescence microscopy. The data set is classed as cell-based.
Data set [5] is described as follows: Permeability from apical to basolateral side of human Caco2 cells. The data set is classed as ADME, cell-based. The note with it: Caco-2, read-out: permeability.
The nature of data set [6]: Permeability from basolateral to apical side of human Caco2 cells. The data set is classed as ADME, cell-based. The note with it: Caco-2, read-out: permeability. In general terms: Caco-2 monolayers are a common model of the intestinal barrier.
The subject of data set [7] is HCT-116. The data set can be described thus: Cytotoxicity against human HCT116 cells after 96 hrs by MTS assay. The data set is classed as functional, cell-based. The conditions noted are these: HCT-116, 96 h. In short, it runs like this:
(§1)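 Exponentially growing cells were plated and left to adhere overnight. Compounds were added at the indicated concentrations for 96 h. MTS reagent was then added, and absorbance at 490 nm was read 1 h later as a measure of cell density.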
(Formazan colour is commonly taken as a measure of viable cells.)

The test system of data set [8] is HFL1. The data set can be described thus: Cytotoxicity against human HFL1 cells at up to 20 uM after 96 hrs by MTS assay. The data set is classed as cell-based. The conditions noted are these: hfl1, 96 h. In short, it runs like this: as §1
In data set [9] the test system is HCT-116. The data set is described as follows: Potentiation of cisplatin-induced cytotoxicity against human HCT116 cells at 0.62 uM after 96 hrs by MTS assay. The data set is classed as functional. In short, it runs like this:
(§2)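 Exponentially growing cells (ATCC lines, kept per supplier) plated and left to adhere overnight, then given inhibitor at 0.62 μM combined with cisplatin at the indicated concentrations for 96 h. Cell density read by MTS reagent, absorbance at 490 nm 1 h after addition. Fold change in cisplatin potency taken as potentiation. Synergy judged by MacSynergy analysis.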

The test system of data set [10] is HFL1. The data set is described as follows: Potentiation of cisplatin-induced cytotoxicity against human HFL1 cells at 0.62 uM after 96 hrs by MTS assay. The data set is classed as cell-based. The conditions noted are these: hfl1, 96 h. In a few lines: as §2
Data set [11] addresses T1, Serine/threonine-protein kinase ATR. The data set can be described thus: Competitive inhibition of full length recombinant ATR Morrison equation analysis. In short, it runs like this: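 Mean IC50s were plotted against ATP concentration and fit to the tight-binding competitive-inhibition equation IC50 = Ki(1 + [ATP]/Km) + [E]/2 to obtain Ki.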

T1 sequence (Q13535 whole entry): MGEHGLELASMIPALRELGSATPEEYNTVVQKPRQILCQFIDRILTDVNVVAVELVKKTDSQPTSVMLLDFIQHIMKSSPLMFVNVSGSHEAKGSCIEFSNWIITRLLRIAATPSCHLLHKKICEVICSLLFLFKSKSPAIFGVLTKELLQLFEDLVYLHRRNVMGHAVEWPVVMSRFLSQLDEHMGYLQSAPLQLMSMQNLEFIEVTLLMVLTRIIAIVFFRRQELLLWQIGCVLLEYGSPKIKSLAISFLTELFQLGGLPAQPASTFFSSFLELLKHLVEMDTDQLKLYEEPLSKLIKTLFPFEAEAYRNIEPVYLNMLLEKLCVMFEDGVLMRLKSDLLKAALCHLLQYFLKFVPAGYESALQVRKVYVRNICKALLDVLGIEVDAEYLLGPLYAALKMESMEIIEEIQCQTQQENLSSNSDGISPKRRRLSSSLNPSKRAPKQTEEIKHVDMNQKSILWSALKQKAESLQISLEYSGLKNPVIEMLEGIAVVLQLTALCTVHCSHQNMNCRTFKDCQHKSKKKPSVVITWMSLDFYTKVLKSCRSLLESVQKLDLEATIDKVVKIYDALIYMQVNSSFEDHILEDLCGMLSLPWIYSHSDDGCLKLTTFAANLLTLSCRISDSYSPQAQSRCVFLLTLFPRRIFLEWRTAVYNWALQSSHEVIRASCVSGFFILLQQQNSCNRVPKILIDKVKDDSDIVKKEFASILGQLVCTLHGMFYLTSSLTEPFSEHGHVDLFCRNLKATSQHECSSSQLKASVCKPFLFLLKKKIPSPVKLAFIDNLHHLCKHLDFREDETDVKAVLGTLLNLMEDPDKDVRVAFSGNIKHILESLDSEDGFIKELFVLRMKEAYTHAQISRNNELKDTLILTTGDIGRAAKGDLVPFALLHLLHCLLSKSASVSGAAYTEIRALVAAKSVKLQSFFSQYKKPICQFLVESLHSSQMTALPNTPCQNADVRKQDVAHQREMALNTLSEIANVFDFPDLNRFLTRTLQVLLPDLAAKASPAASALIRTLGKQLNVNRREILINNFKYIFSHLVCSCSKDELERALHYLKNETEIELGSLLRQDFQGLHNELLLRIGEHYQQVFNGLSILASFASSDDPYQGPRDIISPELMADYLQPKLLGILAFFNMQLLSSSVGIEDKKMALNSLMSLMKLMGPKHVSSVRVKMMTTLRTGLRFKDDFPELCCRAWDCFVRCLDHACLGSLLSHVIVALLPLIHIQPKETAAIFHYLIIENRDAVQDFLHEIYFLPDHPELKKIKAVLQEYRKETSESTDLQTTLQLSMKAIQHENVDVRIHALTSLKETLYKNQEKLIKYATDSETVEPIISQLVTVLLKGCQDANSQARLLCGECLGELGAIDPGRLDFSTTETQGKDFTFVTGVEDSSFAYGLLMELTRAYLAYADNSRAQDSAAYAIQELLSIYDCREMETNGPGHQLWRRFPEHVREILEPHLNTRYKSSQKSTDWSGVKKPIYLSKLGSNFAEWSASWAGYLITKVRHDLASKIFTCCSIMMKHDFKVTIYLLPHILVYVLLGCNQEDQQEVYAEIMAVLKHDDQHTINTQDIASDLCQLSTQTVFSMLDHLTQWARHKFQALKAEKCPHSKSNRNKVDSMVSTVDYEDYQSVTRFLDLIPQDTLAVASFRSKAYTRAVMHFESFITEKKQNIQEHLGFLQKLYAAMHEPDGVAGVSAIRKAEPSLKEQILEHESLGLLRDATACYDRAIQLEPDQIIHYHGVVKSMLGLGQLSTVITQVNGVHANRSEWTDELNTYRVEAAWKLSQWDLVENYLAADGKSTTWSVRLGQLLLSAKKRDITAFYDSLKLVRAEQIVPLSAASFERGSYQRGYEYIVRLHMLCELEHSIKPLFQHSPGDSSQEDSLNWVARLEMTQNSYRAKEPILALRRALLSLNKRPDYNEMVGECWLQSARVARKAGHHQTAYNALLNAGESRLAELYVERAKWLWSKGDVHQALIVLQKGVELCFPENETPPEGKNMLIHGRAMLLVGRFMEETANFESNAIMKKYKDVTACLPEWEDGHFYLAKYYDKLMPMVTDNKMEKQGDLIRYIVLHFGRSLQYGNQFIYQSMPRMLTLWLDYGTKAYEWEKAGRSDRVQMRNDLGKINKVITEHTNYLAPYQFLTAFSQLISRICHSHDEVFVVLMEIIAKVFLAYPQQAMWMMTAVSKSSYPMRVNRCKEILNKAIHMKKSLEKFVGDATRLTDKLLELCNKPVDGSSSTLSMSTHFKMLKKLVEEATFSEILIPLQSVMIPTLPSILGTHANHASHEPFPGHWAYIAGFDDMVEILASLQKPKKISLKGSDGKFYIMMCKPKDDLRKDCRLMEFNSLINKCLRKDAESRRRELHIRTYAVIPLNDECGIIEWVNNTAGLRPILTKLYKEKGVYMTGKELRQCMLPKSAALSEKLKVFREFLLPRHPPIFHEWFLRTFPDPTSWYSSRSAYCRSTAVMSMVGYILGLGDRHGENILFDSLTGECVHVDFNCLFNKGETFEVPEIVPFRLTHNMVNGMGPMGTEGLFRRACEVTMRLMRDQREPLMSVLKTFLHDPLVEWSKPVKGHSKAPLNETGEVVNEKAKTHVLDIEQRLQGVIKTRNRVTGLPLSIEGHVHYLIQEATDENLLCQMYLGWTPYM

On to `CC(CN(C)C)S(=O)(=O)c1ccc(-c2cnc(N)c(C(=O)Nc3ccccc3)n2)cc1` (stereo unspecified), for which the IC50 was 0.012 µM in data set [1]; above 8 µM in data set [2]; above 8 µM in data set [3]; 0.42 µM in data set [4]; 1.1 µM with HCT-116 [7]. Moreover, the Papp A→B in data set [5] came out at 17 ×10⁻⁶ cm/s. Besides, the Papp B→A in data set [6] came out at 23 ×10⁻⁶ cm/s. In the data set on HFL1 [8], the Activity entry was “Non-toxic”. The results for the “fold change (FC)” value in the data set on HCT-116 [9] and in the data set on HFL1 [10] were 7 and 1.1, respectively. The Ki in data set [11] turned out to be 0.006 µM.
